Results pooled from the literature.
Protocols differ between the studies behind these lines.
Target: Voltage-gated inwardly rectifying potassium channel KCNH2 (KCNH2, Homo sapiens, UniProt Q12809)

O=C(Cc1ccc(F)c(C(F)F)c1)N1CCN(c2ccc3nncn3n2)CC1 — inhibition (ligand displacement; radioligand; 30 µM): 38%
CNC(=O)[C@@]12C[C@@H]1[C@@H](n1cnc3c(NCCc4ccc(OC)c(OC)c4)nc(C#Cc4ccc(Cl)s4)nc31)[C@H](O)[C@@H]2O — inhibition (ion current; inhibitor; 10 µM): > 50%
COc1ncc(C)c(-c2ccc3c(c2)[nH]c(=O)c2cnn([C@H]4CCOC4)c23)c1C — IC50 (ion current; inhibitor): 4 µM
CNC(=O)[C@@]12C[C@@H]1[C@@H](n1cnc3c(NCCc4ccc(O)c(OC)c4)nc(C#Cc4ccc(Br)s4)nc31)[C@H](O)[C@@H]2O — inhibition (ion current; inhibitor; 10 µM): > 50%
CCN(Cc1ccccc1C(F)(F)F)C(=O)C1CCN(S(=O)(=O)c2ccc3[nH]ncc3c2)CC1 — inhibition (ligand displacement; radioligand; 10 µM): 18%
CCc1cc(O)ccc1-c1ccc2c(-c3nc4c([nH]3)CN(C(C)C)[C@H](C(=O)N3CC(N(C)C)C3)C4)n[nH]c2c1 — inhibition (ion current; inhibitor; 13 µM): < 5%
N=c1n(CCN2CCCCC2)c2ccccc2n1CC(O)c1cccc(Br)c1 (centres unmarked) — inhibition (ion current; inhibitor; patch clamp; HEK293; 10 µM): 99%
Ic1cccc2cnccc12 — inhibition (ligand displacement; radioligand; 10 µM): 31%
CCN(CC)CCNC(=O)C1CCN(c2ccc3nnc(-c4cccc(C)c4)n3n2)CC1 — inhibition (ion current; inhibitor; patch clamp; HEK293; 10 µM): 58%
Cc1nc2cnc(N)c(C#Cc3cncc(C(=O)Nc4ccc(CN5CCN(C)CC5)c(C(F)(F)F)c4)c3)c2nc1C — IC50 (ion current; inhibitor): 2.4 µM
O=C(Cc1ccc(F)c(CF)c1)N1CCN(c2ccc3nncn3n2)CC1 — inhibition (ligand displacement; radioligand; 30 µM): 23%
